Results from ChEMBL document CHEMBL3352721, “Identification, optimization, and pharmacology of acylurea GHS-R1a inverse agonists” (J Med Chem, 2014).
≈ marks a conversion by molar mass, not a printed value. Calls of active or inactive are those of the source. No cut-off for these calls is given here.

Key:
[1] = Lipophilicity, logD of the compound; assay type: physicochemical; details: octanol/water
[2] = Ratio of drug level in homogenized brain to plasma in CD1 mouse at 2.7 mg/kg, po measured after 6 hrs by LC-MS/MS method; assay type: ADME, organism-based; set-up: dose 2.7 mg/kg, route oral; details: read-out: BPR
Procedure, shortened: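 Brain homogenate and plasma drug levels were taken 6 h after oral dosing, and their ratio was reported. Plasma was assayed by LC/MS/MS after acetonitrile protein precipitation.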

[3] = target: Growth hormone secretagogue receptor type 1 (Homo sapiens, UniProt Q92847); assay: Displacement of [125I]human ghrelin from human GHS-R1a expressed in HEK cell membranes after 60 mins by gamma counting method; set-up: species or system HEK293
MDR1 [4] = assay: Apparent permeability in MDCK cells expressing MDR1 at 10 uM assessed as apical to basolateral side transport; assay type: ADME, cell-based, Canis lupus familiaris; details: dog
Procedure, shortened: (§1)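 MDCK-MDR1 monolayers incubated with compound at 10 µM; permeability measured in both A→B and B→A directions, giving Papp A-B (x10^6 cm/s) and the efflux ratio.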

MDR1 [5] = assay: Efflux ratio in MDCK cells expressing MDR1 at 10 uM; assay type: ADME, cell-based, Canis lupus familiaris; details: dog; procedure, shortened: as §1
[6] = Cmax in CD1 mouse at 2 mg/kg, po by LC-MS/MS method; assay type: ADME, organism-based; set-up: dose 2 mg/kg, route oral; details: in vivo
Procedure, shortened: (§2)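 Oral gavage in male HW rats, beagle dogs or CD-1 mice, vehicle Pluronic F127 in water. EDTA plasma was collected over 24 h and quantified by LC/MS/MS after acetonitrile precipitation. Cmax and bioavailability were obtained by non-compartmental analysis against IV data.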

[7] = Ratio of free drug level in homogenized brain to plasma in CD1 mouse measured 6 hrs after oral dosing by LC-MS/MS method; assay type: ADME
Procedure, shortened: (§3)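 CD-1 mice dosed PO in 1% Pluronic F127. Drug was measured in homogenized brain and in plasma 6 h after dosing and expressed as a brain:plasma ratio. The free ratio used free fraction measured in mouse plasma and rat brain (brain slice or brain homogenate).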

Mus musculus [8] = assay: Increase in food intake in po dosed C57Bl6j mouse free feeding model measured in 2 hrs intervals; assay type: functional, organism-based
Procedure, shortened: (§4)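 Male mice (C57Bl6j, GHSr1-/- or wild-type littermates) were acclimatized 3 weeks to reversed light-dark, then individually housed 7 days and grouped (n=10-12) by baseline intake and body weight. Suspensions in 1% Pluronic F127 or vehicle were gavaged at 10 mL/kg about 1 h before dark onset. Pre-weighed food was reweighed at 2, 4, 6 and 24 h.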

[9] = Volume of distribution at steady state in CD1 mouse at 2 mg/kg, iv; assay type: ADME, organism-based; set-up: dose 2 mg/kg, route intravenous; details: in vivo, read-out: Vdss
Procedure, shortened: (§5)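 Male HW rats, beagle dogs or CD-1 mice received an IV bolus in 5% DMSO/95% hydroxypropyl-β-cyclodextrin (30% w/v). EDTA plasma was sampled over 24 h and assayed by LC/MS/MS after acetonitrile protein precipitation. CL and Vss were obtained by non-compartmental analysis.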

[10] = Ratio of plasma concentration in C57Bl6j mouse free feeding model at 30 mg/kg, po after 6 hrs to IC50 for mouse GHS-R1a expressed in HEK cell membranes; assay type: ADME, organism-based, HEK293; set-up: dose 30 mg/kg, route oral; details: in vivo
Procedure, shortened: (§6)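 Male mice were kept on a reversed light cycle and given a 1% Pluronic F127 suspension orally (10 mL/kg) about 1 h before dark. Plasma exposure was corrected for mouse plasma protein binding and divided by mouse GHS-R1a binding IC50. Binding was 20 pM [125I]ghrelin displacement on HEK membranes, 60 min rt, pH 7.4, read by gamma counting.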

[11] = Cmax in Han-Wistar rat at 2 mg/kg, po; assay type: ADME, organism-based; set-up: dose 2 mg/kg, route oral; details: in vivo; procedure, shortened: as §2
[12] = Clearance in beagle dog at 1 mg/kg, iv; assay type: ADME, organism-based, Canis lupus familiaris; set-up: dose 1 mg/kg, route intravenous; details: in vivo; procedure, shortened: as §5
[13] = target: Growth hormone secretagogue receptor type 1 (Rattus norvegicus) (UniProt O08725); assay: Displacement of [125I]human ghrelin from rat GHS-R1a expressed in HEK cell membranes after 60 mins by gamma counting method; details: hek293
[14] = Ratio of plasma concentration in C57Bl6j mouse free feeding model at 30 mg/kg, po after 1 hr to IC50 for mouse GHS-R1a expressed in HEK cell membranes; assay type: ADME, organism-based, HEK293; set-up: dose 30 mg/kg, route oral; details: in vivo; procedure, shortened: as §6
[15] = Unbound fraction in Han-Wistar rat plasma; assay type: ADME, cell-free
[16] = Displacement of [125I]human ghrelin from mouse GHS-R1a expressed in HEK cell membranes after 60 mins by gamma counting method; details: hek293
Procedure, shortened: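 HEK cell membranes stably overexpressing mouse or rat GHS-R1a (4 µg/well) incubated 60 min at rt with 20 pM [125I]human ghrelin and competing compound. Buffer: 50 mM Tris-HCl, 5 mM MgCl2, 0.01% BSA, pH 7.4, plus 10 µM methyl arachidonyl fluorophosphonate. Stopped by filtration over PEI-soaked GF/C filters with ice-cold washes, then gamma counting. IC50 is the mean of ≥2 independent determinations.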

[17] = (§7) Oral bioavailability in Han-Wistar rat at 2 mg/kg; assay type: ADME, organism-based; details: Han-Wistar, in vivo; procedure, shortened: as §2
[18] = Oral bioavailability in CD1 mouse at 5 mg/kg; assay type: ADME, organism-based; details: in vivo; procedure, shortened: as §2
[19] = Clearance in CD1 mouse at 2 mg/kg, iv; assay type: ADME, organism-based; set-up: dose 2 mg/kg, route intravenous; details: in vivo; procedure, shortened: as §5
[20] = Unbound fraction in beagle dog plasma; assay type: ADME, cell-free, Canis lupus familiaris
[21] = Aqueous solubility at pH 7.4 under thermodynamic conditions; assay type: physicochemical; details: buffer, read-out: Therm_solubility
Procedure, shortened: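 Thermodynamic solubility measured from solid samples in aqueous medium at pH 7.4.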

[22] = Ratio of plasma concentration in C57Bl6j mouse free feeding model at 30 mg/kg, po after 2 hrs to IC50 for mouse GHS-R1a expressed in HEK cell membranes; assay type: ADME, organism-based, HEK293; set-up: dose 30 mg/kg, route oral; details: in vivo; procedure, shortened: as §6
[23] = Oral bioavailability in beagle dog at 1 mg/kg; assay type: ADME, organism-based, Canis lupus familiaris; details: in vivo; procedure, shortened: as §2
[24] = Volume of distribution at steady state in Han-Wistar rat at 2 mg/kg, iv; assay type: ADME, organism-based; set-up: dose 2 mg/kg, route intravenous; details: in vivo, read-out: Vdss; procedure, shortened: as §5
[25] = Clearance in Han-Wistar rat at 2 mg/kg, iv; assay type: ADME, organism-based; set-up: dose 2 mg/kg, route intravenous; details: in vivo; procedure, shortened: as §5
Mus musculus [26] = assay: Increase in food intake in po dosed C57Bl6j mouse free feeding model measured over 24 hrs period; assay type: functional; procedure, shortened: as §4
[27] = Cmax in CD1 mouse at 5 mg/kg, po; assay type: ADME, organism-based; set-up: dose 5 mg/kg, route oral; details: in vivo; procedure, shortened: as §2
[28] = Unbound fraction in CD1 mouse plasma; assay type: ADME, cell-free
[29] = Volume of distribution at steady state in beagle dog at 1 mg/kg, iv; assay type: ADME, organism-based, Canis lupus familiaris; set-up: dose 1 mg/kg, route intravenous; details: in vivo, read-out: Vdss; procedure, shortened: as §5
[30] = Cmax in beagle dog at 1 mg/kg, po; assay type: ADME, organism-based, Canis lupus familiaris; set-up: dose 1 mg/kg, route oral; details: in vivo; procedure, shortened: as §2
[31] = Clearance in beagle dog at 2 mg/kg, iv; assay type: ADME, organism-based, Canis lupus familiaris; set-up: dose 2 mg/kg, route intravenous; details: in vivo; procedure, shortened: as §5
Mus musculus [32] = assay: Reduction in free feeding level in po dosed C57Bl6j mouse free feeding model measured over 24 hrs period; assay type: functional, organism-based; procedure, shortened: as §4
[33] = Cmax in beagle dog at 2 mg/kg, po; assay type: ADME, organism-based, Canis lupus familiaris; set-up: dose 2 mg/kg, route oral; details: in vivo; procedure, shortened: as §2
Mus musculus [34] = assay: Reduction in free feeding level in po dosed GHS-R1a knock out C57Bl6j mouse free feeding model measured over 6 hrs; assay type: functional, organism-based; procedure, shortened: as §4
[35] = target: Voltage-gated inwardly rectifying potassium channel KCNH2 (Homo sapiens, UniProt Q12809); assay: Inhibition of human ERG at 33 uM
[36] = target: Neuronal acetylcholine receptor subunit alpha-4 (Homo sapiens, UniProt P43681); assay: Inhibition of alpha4 nAChR (unknown origin)
[37] = Oral bioavailability in beagle dog at 2 mg/kg; assay type: ADME, organism-based, Canis lupus familiaris; details: in vivo; procedure, shortened: as §2
[38] = Oral bioavailability in CD1 mouse at 7 mg/kg; assay type: ADME, organism-based; details: in vivo; procedure, shortened: as §2
Rattus norvegicus = assay: as §7; assay type: ADME, organism-based; details: in vivo; procedure, shortened: as §2
[39] = Cmax in CD1 mouse at 7 mg/kg, po; assay type: ADME, organism-based; set-up: dose 7 mg/kg, route oral; details: in vivo; procedure, shortened: as §2
[40] = Ratio of drug level in homogenized brain to plasma in CD1 mouse at 7 mg/kg, po measured after 6 hrs by LC-MS/MS method; assay type: ADME, organism-based; set-up: dose 7 mg/kg, route oral; details: read-out: BPR; procedure, shortened: as §3
[41] = target: Sodium-dependent dopamine transporter (Homo sapiens, UniProt Q01959); assay: Inhibition of DAT (unknown origin)
Mus musculus [42] = assay: Reduction in free feeding level in po dosed C57Bl6j mouse free feeding model measured in first 6 hrs; assay type: functional, organism-based; procedure, shortened: as §4
[43] = Volume of distribution at steady state in beagle dog at 2 mg/kg, iv; assay type: ADME, organism-based, Canis lupus familiaris; set-up: dose 2 mg/kg, route intravenous; details: in vivo, read-out: Vdss; procedure, shortened: as §5
[44] = Ratio of drug level in homogenized brain to plasma in Han-Wistar rat measured 1 hr after iv bolus then iv infusion by LC-MS/MS method; assay type: ADME, organism-based; details: read-out: BPR
Procedure, shortened: (§8)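 Brain:plasma ratio in homogenized brain 1 h after IV bolus followed by IV infusion. The free ratio used free fractions measured in plasma and brain (brain slice method or brain homogenate).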

[45] = Ratio of free drug level in homogenized brain to plasma in Han-Wistar rat measured 1 hr after iv bolus then iv infusion by LC-MS/MS method; assay type: ADME, organism-based; details: read-out: BPR; procedure, shortened: as §8
[46] = Cmax in Han-Wistar rat at 2 mg/kg, po by LC-MS/MS method; assay type: ADME, organism-based; set-up: dose 2 mg/kg, route oral; details: in vivo; procedure, shortened: as §2

Sequence of Growth hormone secretagogue receptor type 1 (Q92847 whole entry): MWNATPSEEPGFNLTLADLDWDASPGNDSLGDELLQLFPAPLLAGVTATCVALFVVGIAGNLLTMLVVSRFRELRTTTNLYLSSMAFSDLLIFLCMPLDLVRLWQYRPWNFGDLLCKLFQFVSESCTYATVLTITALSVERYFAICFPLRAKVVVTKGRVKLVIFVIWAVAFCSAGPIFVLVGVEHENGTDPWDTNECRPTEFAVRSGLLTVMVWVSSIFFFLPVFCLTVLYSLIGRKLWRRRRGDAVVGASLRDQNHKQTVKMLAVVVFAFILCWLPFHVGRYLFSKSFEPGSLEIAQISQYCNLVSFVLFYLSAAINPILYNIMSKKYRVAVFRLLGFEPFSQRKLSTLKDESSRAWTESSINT
Sequence of Sodium-dependent dopamine transporter (Q01959 whole entry): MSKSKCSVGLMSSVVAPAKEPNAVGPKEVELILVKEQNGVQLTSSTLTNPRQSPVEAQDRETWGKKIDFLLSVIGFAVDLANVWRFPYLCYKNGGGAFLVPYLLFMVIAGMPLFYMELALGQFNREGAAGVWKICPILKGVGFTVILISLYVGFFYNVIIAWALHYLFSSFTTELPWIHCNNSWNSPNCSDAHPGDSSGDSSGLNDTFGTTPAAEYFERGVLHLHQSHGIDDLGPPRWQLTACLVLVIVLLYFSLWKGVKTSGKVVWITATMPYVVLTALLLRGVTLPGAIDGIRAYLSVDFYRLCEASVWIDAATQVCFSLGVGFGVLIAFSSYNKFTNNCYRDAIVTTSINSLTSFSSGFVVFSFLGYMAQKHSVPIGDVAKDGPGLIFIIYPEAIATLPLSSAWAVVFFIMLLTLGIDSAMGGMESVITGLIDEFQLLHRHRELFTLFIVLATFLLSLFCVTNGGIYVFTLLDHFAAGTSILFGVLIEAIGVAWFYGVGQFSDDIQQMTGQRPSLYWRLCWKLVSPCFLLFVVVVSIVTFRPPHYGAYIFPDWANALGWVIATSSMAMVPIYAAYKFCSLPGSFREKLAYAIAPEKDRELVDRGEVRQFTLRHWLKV
Sequence of Growth hormone secretagogue receptor type 1 (Rattus norvegicus) (O08725 whole entry, looked up): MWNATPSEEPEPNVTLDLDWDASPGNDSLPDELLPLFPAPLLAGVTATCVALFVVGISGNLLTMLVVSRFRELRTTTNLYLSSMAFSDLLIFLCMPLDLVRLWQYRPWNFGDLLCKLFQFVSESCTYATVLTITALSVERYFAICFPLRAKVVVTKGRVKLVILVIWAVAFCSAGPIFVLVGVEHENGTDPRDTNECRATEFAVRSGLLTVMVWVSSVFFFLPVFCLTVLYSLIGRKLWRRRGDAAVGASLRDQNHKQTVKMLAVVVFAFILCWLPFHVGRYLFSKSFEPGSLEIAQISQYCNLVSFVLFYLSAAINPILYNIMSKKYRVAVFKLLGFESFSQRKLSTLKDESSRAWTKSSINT
Sequence of Voltage-gated inwardly rectifying potassium channel KCNH2 (Q12809 whole entry): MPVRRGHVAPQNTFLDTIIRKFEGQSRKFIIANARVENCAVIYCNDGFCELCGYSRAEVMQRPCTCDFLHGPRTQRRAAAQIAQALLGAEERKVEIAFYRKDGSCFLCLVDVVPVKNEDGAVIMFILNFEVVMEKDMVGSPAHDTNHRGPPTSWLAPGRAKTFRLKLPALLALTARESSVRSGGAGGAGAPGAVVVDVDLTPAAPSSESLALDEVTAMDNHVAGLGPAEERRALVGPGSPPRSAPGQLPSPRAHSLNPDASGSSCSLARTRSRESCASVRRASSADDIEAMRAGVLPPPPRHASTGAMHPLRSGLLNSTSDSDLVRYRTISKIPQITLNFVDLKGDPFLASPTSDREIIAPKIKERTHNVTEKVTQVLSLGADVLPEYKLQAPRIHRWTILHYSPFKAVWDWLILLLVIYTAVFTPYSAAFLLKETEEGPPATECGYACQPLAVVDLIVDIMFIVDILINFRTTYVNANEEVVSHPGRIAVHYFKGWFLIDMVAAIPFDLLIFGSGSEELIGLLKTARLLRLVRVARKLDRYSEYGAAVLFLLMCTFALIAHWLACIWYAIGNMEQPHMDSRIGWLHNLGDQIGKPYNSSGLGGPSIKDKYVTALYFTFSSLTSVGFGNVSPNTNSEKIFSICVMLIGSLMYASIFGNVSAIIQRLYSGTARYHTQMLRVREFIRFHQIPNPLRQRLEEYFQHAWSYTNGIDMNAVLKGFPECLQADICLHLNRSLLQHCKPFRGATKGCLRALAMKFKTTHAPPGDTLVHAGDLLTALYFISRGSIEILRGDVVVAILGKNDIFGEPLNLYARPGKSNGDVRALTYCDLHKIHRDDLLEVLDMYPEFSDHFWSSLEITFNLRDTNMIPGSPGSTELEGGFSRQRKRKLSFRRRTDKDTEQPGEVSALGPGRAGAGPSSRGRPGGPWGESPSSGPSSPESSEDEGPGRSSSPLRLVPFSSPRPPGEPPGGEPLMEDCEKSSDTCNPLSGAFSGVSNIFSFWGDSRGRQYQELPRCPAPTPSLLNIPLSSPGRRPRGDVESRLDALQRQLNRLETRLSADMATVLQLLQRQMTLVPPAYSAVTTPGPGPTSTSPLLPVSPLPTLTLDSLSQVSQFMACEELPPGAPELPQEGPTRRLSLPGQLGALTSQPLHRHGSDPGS
Sequence of Neuronal acetylcholine receptor subunit alpha-4 (P43681 whole entry): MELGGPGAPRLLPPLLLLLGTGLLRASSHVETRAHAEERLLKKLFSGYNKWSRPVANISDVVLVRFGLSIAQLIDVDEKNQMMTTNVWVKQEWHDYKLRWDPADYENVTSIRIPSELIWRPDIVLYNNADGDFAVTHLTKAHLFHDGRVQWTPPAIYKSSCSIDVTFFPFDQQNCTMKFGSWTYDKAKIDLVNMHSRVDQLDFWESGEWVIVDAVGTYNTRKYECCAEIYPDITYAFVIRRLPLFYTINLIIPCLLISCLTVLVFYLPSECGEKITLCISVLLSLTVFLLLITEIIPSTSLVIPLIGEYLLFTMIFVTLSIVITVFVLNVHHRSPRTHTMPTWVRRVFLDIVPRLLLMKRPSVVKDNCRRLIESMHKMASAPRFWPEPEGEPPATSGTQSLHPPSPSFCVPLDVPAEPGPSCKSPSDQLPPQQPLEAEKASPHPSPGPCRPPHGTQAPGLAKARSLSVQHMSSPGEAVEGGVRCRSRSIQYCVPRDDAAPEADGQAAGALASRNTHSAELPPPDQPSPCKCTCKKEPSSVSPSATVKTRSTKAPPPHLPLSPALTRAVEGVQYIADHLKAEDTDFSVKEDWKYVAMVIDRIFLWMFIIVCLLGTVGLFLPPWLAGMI

| logD [1] | IC50 [3] | Papp A→B at 10 µM (MDR1 [4]) | efflux ratio at 10 µM (MDR1 [5]) | Cmax [6] | Vd [9] | Cmax [11] | fraction unbound [15] | IC50 [16] | clearance [19] | fraction unbound [20] | Vd [24] | clearance [25] | fraction unbound [28] | Structure (SMILES) | also measured |
| --- | --- | --- | --- | --- | --- | --- | --- | --- | --- | --- | --- | --- | --- | --- | --- |
| 2.8 | 7.2 nM | 5.1 ×10⁻⁶ cm/s | 1.2 | 3000 nM |  |  |  |  |  |  |  |  |  | CN1CCC(S(=O)(=O)c2ccc3nc(NC(=O)NC(=O)c4cc5c(cc4Cl)CCN5C)sc3c2)CC1 | Kp at 6 h [2]: 0.15; Kp uu at 6 h [7]: 0.072 |
| 1.8 | 1.3 nM | 7.1 ×10⁻⁶ cm/s | 4.2 |  | 4.5 L/kg | 340 nM | 0.08 | 4.9 nM | 35 mL/min/kg | 0.096 | 4.9 L/kg | 24 mL/min/kg | 0.13 | CN1CCN(CCCS(=O)(=O)c2ccc3nc(NC(=O)NC(=O)c4ccccc4Cl)sc3c2)CC1 | Activity (Mus musculus [8]): Active; Ratio [10]: 20; clearance [12]: 8.1 mL/min/kg; IC50 [13]: 3.6 nM; Ratio [14]: 310; bioavailability [17]: 125%; bioavailability [18]: 40%; solubility thermodynamic [21]: 280 µM (≈ 150 µg/mL); Ratio [22]: 220; bioavailability [23]: 51%; Activity (Mus musculus [26]): 19%; Cmax [27]: 710 nM; Vd [29]: 4 L/kg; Cmax [30]: 200 nM |
| 2.3 |  | 5.4 ×10⁻⁶ cm/s |  | 6500 nM | 0.4 L/kg | 4500 nM | 0.002 | 39 nM | 1.8 mL/min/kg | 0.016 | 0.7 L/kg | 1.9 mL/min/kg | 0.009 | CN1CCC(S(=O)(=O)c2ccc3nc(NC(=O)NC(=O)c4cc(N5CCOCC5)ccc4Cl)sc3c2)CC1 | clearance [31]: 10 mL/min/kg; Activity (Mus musculus [32]): inactive; Cmax [33]: 1000 nM; Activity (Mus musculus [34]): inactive; inhibition (INH) [35]: Not Active; Ki [36]: 52 nM; bioavailability [37]: 31%; bioavailability [38]: 25%; F (Rattus norvegicus): 171%; Cmax [39]: 8000 nM; Kp at 6 h [40]: 0.21; Ki [41]: 290 nM; Activity (Mus musculus [42]): Active; Vd [43]: 0.4 L/kg |
| 2.4 | 0.31 nM | 2.8 ×10⁻⁶ cm/s | 5 |  |  |  |  |  |  |  |  |  |  | CCOc1ccc(Cl)c(C(=O)NC(=O)Nc2nc3ccc(S(=O)(=O)CCCN4CCN(C)CC4)cc3s2)c1 | Kp at 1 h [44]: 0.052; Kp uu at 1 h [45]: 0.52; Cmax [46]: 4200 nM |
